Converted amounts (≈) assume the structure as drawn.
Legend:
Format in all cases: functional
[1] = test system: Mycobacterium tuberculosis; assay: Antitubercular activity against Mycobacterium tuberculosis CNCTC My 331/88 (H37Rv) assessed as inhibition of bacterial growth measured after 14 days of incubation by Sulas semisynthetic medium based assay; settings: 336 h, time 14 day
Outline: (§1)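 Micromethod MIC in Sula's semisynthetic medium. MIC is the lowest concentration inhibiting >99% of the mycobacterial population. Isoniazid was the standard drug.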

[2] = test system: Mycobacterium tuberculosis; assay: Antitubercular activity against Mycobacterium tuberculosis CNCTC My 331/88 (H37Rv) assessed as inhibition of bacterial growth measured after 21 days of incubation by Sulas semisynthetic medium based assay; settings: 504 h, time 21 day; outline: as §1
Mycobacterium avium [3] = assay: Antitubercular activity against Mycobacterium avium CNCTC My 330/88 assessed as inhibition of bacterial growth measured after 21 days of incubation by Sulas semisynthetic medium based assay; settings: CNCTC My 330/88, 504 h, time 21 day
Outline: (§2)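 M. avium was tested by the micromethod in Sula's semisynthetic medium. Compounds in DMSO at 1000 to 0.5 μmol/L. Incubation at 37 °C, read at 14 and 21 days. MIC is the lowest concentration giving >99% growth inhibition.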

Mycobacterium kansasii [4] = assay: Antitubercular activity against Mycobacterium kansasii CNCTC My 235/80 assessed as inhibition of bacterial growth measured after 7 days of incubation by Sulas semisynthetic medium based assay; settings: CNCTC My 235/80, 168 h, time 7 day
Outline: (§3)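 Micromethod in Sula's semisynthetic medium. MIC is the lowest concentration inhibiting >99% of the mycobacterial population. Isoniazid was the standard.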

Mycobacterium kansasii [5] = assay: Antitubercular activity against Mycobacterium kansasii CNCTC My 235/80 assessed as inhibition of bacterial growth measured after 14 days of incubation by Sulas semisynthetic medium based assay; settings: CNCTC My 235/80, 336 h, time 14 day; outline: as §3
Mycobacterium kansasii [6] = assay: Antitubercular activity against Mycobacterium kansasii CNCTC My 235/80 assessed as inhibition of bacterial growth measured after 21 days of incubation by Sulas semisynthetic medium based assay; settings: CNCTC My 235/80, 504 h, time 21 day; outline: as §3
Mycobacterium avium [7] = assay: Antitubercular activity against Mycobacterium avium CNCTC My 330/88 assessed as inhibition of bacterial growth measured after 14 days of incubation by Sulas semisynthetic medium based assay; settings: CNCTC My 330/88, 336 h, time 14 day; outline: as §2

SMILES | MIC99 [1] | MIC99 [2] | MIC99 (Mycobacterium avium [3]) | MIC99 (Mycobacterium kansasii [4]) | MIC99 (Mycobacterium kansasii [5]) | MIC99 (Mycobacterium kansasii [6]) | MIC99 (Mycobacterium avium [7])
COc1cccc(Cn2cnc3nc(N4CCOCC4)[nH]c(=O)c32)c1 | 500 µM (≈ 171 µg/mL) | > 500 µM | > 500 µM | > 500 µM | > 500 µM | > 500 µM | –
COCCN(C)c1nc2ncn(Cc3ccc4ccccc4c3)c2c(=O)[nH]1 | > 500 µM | > 500 µM | > 500 µM | > 500 µM | > 500 µM | > 500 µM | > 500 µM
Oc1nc(N2CCOCC2)nc2ncn(Cc3ccccc3)c12 | > 500 µM | > 500 µM | > 500 µM | > 500 µM | > 500 µM | > 500 µM | > 500 µM
O=c1[nH]c(N2CCOCC2)nc2c1ncn2Cc1ccc(Cl)cc1 | > 500 µM | > 500 µM | > 500 µM | > 500 µM | > 500 µM | > 500 µM | > 500 µM
CN(C)CCNc1nc(N2CCOCC2)nc2ncn(Cc3ccc4ccccc4c3)c12 | 32 µM (≈ 13.8 µg/mL) | 64 µM (≈ 27.6 µg/mL) | 500 µM (≈ 216 µg/mL) | 64 µM (≈ 27.6 µg/mL) | 125 µM (≈ 53.9 µg/mL) | 125 µM (≈ 53.9 µg/mL) | 500 µM (≈ 216 µg/mL)
CC(C)c1ccc(Cn2cnc3c(=O)[nH]c(N4CCOCC4)nc32)cc1 | 125 µM (≈ 44.2 µg/mL) | > 250 µM | > 250 µM | > 250 µM | > 250 µM | > 250 µM | > 250 µM
O=c1[nH]cnc2ncn(Cc3ccc4ccccc4c3)c12 | > 500 µM | > 500 µM | > 500 µM | 125 µM (≈ 34.5 µg/mL) | > 500 µM | > 500 µM | > 500 µM
O=c1[nH]c(N2CCCC2)nc2ncn(Cc3ccc4ccccc4c3)c12 | 8 µM (≈ 2.76 µg/mL) | 16 µM (≈ 5.53 µg/mL) | > 500 µM | > 500 µM | > 500 µM | > 500 µM | > 500 µM
Cn1c(N2CCOCC2)nc2ncn(Cc3ccc4ccccc4c3)c2c1=O | 32 µM (≈ 12 µg/mL) | 64 µM (≈ 24 µg/mL) | > 500 µM | – | > 500 µM | > 500 µM | > 500 µM
O=c1[nH]c(NC2CC2)nc2ncn(Cc3ccc4ccccc4c3)c12 | > 500 µM | > 500 µM | > 500 µM | > 500 µM | > 500 µM | > 500 µM | > 500 µM
O=c1[nH]c(NC2CCC2)nc2ncn(Cc3ccc4ccccc4c3)c12 | > 500 µM | > 500 µM | > 500 µM | > 500 µM | > 500 µM | > 500 µM | > 500 µM
COc1ccc(Cn2cnc3c(=O)[nH]c(N4CCOCC4)nc32)cc1 | > 500 µM | > 500 µM | > 500 µM | > 500 µM | > 500 µM | > 500 µM | > 500 µM
COc1cccc(Cn2cnc3c(=O)[nH]c(N4CCOCC4)nc32)c1 | > 500 µM | > 500 µM | > 500 µM | > 500 µM | > 500 µM | > 500 µM | > 500 µM
Clc1ncnc2ncn(Cc3ccc4ccccc4c3)c12 | 125 µM (≈ 36.8 µg/mL) | 125 µM (≈ 36.8 µg/mL) | > 1000 µM | 1000 µM (≈ 295 µg/mL) | > 1000 µM | > 1000 µM | > 1000 µM
O=c1[nH]c(N2CCOCC2)nc2c1ncn2Cc1ccc2ccccc2c1 | > 250 µM | > 250 µM | > 250 µM | > 250 µM | > 250 µM | > 250 µM | > 250 µM
O=c1[nH]c(N2CCOCC2)nc2ncn(Cc3ccc(Cl)cc3)c12 | > 500 µM | > 500 µM | > 500 µM | 125 µM (≈ 43.2 µg/mL) | 250 µM (≈ 86.4 µg/mL) | > 500 µM | > 500 µM

SMILES | MIC99 [1] | MIC99 [2] | MIC99 (Mycobacterium avium [3]) | MIC99 (Mycobacterium kansasii [4]) | MIC99 (Mycobacterium kansasii [5]) | MIC99 (Mycobacterium kansasii [6]) | MIC99 (Mycobacterium avium [7])
O=c1[nH]c(N2CC3(COC3)C2)nc2ncn(Cc3ccc4ccccc4c3)c12 | > 500 µM | > 500 µM | > 500 µM | > 500 µM | > 500 µM | > 500 µM | > 500 µM
O=c1[nH]c(N2CCOCC2)nc2ncn(-c3ccsc3)c12 | > 500 µM | > 500 µM | > 500 µM | > 500 µM | > 500 µM | – | > 500 µM
c1ccc2cc(Cn3cnc4nc(N5CCOCC5)nc(N5CCOCC5)c43)ccc2c1 | 125 µM (≈ 53.8 µg/mL) | 125 µM (≈ 53.8 µg/mL) | 500 µM (≈ 215 µg/mL) | 125 µM (≈ 53.8 µg/mL) | 125 µM (≈ 53.8 µg/mL) | 250 µM (≈ 108 µg/mL) | 250 µM (≈ 108 µg/mL)
COc1ccc(Cn2cnc3nc(N4CCOCC4)[nH]c(=O)c32)cc1 | 32 µM (≈ 10.9 µg/mL) | 64 µM (≈ 21.8 µg/mL) | > 500 µM | – | > 500 µM | > 500 µM | > 500 µM
S=c1[nH]c(=S)c2c(ncn2Cc2ccc3ccccc3c2)[nH]1 | > 500 µM | > 500 µM | > 500 µM | > 500 µM | > 500 µM | > 500 µM | > 500 µM
c1ccc2cc(Cn3cnc4nc(N5CCOCC5)nc(NCc5ccncc5)c43)ccc2c1 | 8 µM (≈ 3.61 µg/mL) | 8 µM (≈ 3.61 µg/mL) | 500 µM (≈ 226 µg/mL) | 64 µM (≈ 28.9 µg/mL) | 64 µM (≈ 28.9 µg/mL) | 64 µM (≈ 28.9 µg/mL) | 250 µM (≈ 113 µg/mL)
O=c1[nH]c(NCCO)nc2ncn(Cc3ccc4ccccc4c3)c12 | > 500 µM | > 500 µM | > 500 µM | > 500 µM | > 500 µM | > 500 µM | > 500 µM
O=c1[nH]c(N2CCOCC2)nc2ncn(Cc3cccc4ccccc34)c12 | > 500 µM | > 500 µM | > 500 µM | > 500 µM | > 500 µM | > 500 µM | > 500 µM
S=c1[nH]cnc2ncn(Cc3ccc4ccccc4c3)c12 | > 500 µM | > 500 µM | > 500 µM | > 500 µM | > 500 µM | > 500 µM | > 500 µM
CN(C)c1nc2ncn(Cc3ccc4ccccc4c3)c2c(=O)[nH]1 | > 500 µM | > 500 µM | > 500 µM | > 500 µM | > 500 µM | > 500 µM | > 500 µM
O=c1[nH]c(N2CCOCC2)nc2ncn(-c3cccc4c3sc3ccccc34)c12 | > 250 µM | > 250 µM | > 250 µM | > 250 µM | > 250 µM | > 250 µM | > 250 µM
CN1CCN(c2nc3ncn(Cc4ccc5ccccc5c4)c3c(=O)[nH]2)CC1 | 250 µM (≈ 93.6 µg/mL) | 500 µM (≈ 187 µg/mL) | > 500 µM | 250 µM (≈ 93.6 µg/mL) | 500 µM (≈ 187 µg/mL) | 500 µM (≈ 187 µg/mL) | > 500 µM
O=c1[nH]c(N2CCOCC2)nc2c1ncn2Cc1ccccc1 | > 500 µM | > 500 µM | > 500 µM | > 500 µM | > 500 µM | > 500 µM | > 500 µM
O=c1[nH]c(N2CCOCC2)nc2c1ncn2Cc1ccc(Cl)c(Cl)c1 | > 250 µM | > 250 µM | > 250 µM | > 250 µM | > 250 µM | > 250 µM | > 250 µM
O=c1[nH]c(N2CCOCC2)nc2ccn(Cc3ccc4ccccc4c3)c12 | > 500 µM | > 500 µM | > 500 µM | > 500 µM | > 500 µM | > 500 µM | > 500 µM
COCCNc1nc2ncn(Cc3ccc4ccccc4c3)c2c(=O)[nH]1 | > 500 µM | > 500 µM | > 500 µM | > 500 µM | > 500 µM | > 500 µM | > 500 µM
